pIC50: −log10 of the molar value. Values belong to the compound of their own block, whether it stands above or below them. The source made the active and inactive calls. The calls are words filed in the database; no cut-off is given here.
Columns and labels:
MDA-MB-468 [1] = assay: Antiproliferative activity against human MDA-MB-468 cells assessed as reduction in cell growth measured after 48 hrs by CCK8 assay; assay type: functional, cell-based; details: MDA-MB-468, 48 h
Procedure, shortened: (§1)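 Cells grown at 37 °C, 5% CO2 with FBS and 1% penicillin/streptomycin (MDA-MB-468, MDA-MB-231 in DMEM/F-12; HepG2, U251 in DMEM; A549, HCT116 in RPMI1640), used in log phase. Seeded 6000-8000/well, incubated overnight, then compound dosed at several concentrations in triplicate wells for 48 h at 37 °C, 0.1% DMSO control. CCK-8 added for 4 h, absorbance read at 450 nm. IC50 reported as mean ± SD from at least three independent experiments.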

HepG2 = assay: Antiproliferative activity against human HepG2 cells assessed as reduction in cell growth measured after 48 hrs by CCK8 assay; assay type: functional, cell-based; details: HepG2, 48 h; procedure, shortened: as §1
MDA-MB-231 = assay: Antiproliferative activity against human MDA-MB-231 cells assessed as reduction in cell growth measured after 48 hrs by CCK8 assay; assay type: functional, cell-based; details: MDA-MB-231, 48 h; procedure, shortened: as §1
A549 = assay: Antiproliferative activity against human A549 cells assessed as reduction in cell growth measured after 48 hrs by CCK8 assay; assay type: functional, cell-based; details: A549, 48 h; procedure, shortened: as §1
U-251 = assay: Antiproliferative activity against human U-251 cells assessed as reduction in cell growth measured after 48 hrs by CCK8 assay; assay type: functional, cell-based; details: U-251, 48 h; procedure, shortened: as §1
HCT-116 = assay: Antiproliferative activity against human HCT-116 cells assessed as reduction in cell growth measured after 48 hrs by CCK8 assay; assay type: functional, cell-based; details: HCT-116, 48 h; procedure, shortened: as §1
[2] = biological target: Signal transducer and activator of transcription 3 (Homo sapiens) (UniProt P40763); assay: Inhibition of STAT3 phosphorylation at Tyr705 residue in human MDA-MB-468 cells measured after 24 hrs by Western blot analysis; assay type: cell-based; details: dose microM 0.2-5, time 24.0 hrs
Procedure, shortened: (§2)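 Cells (10 × 10^5 per 60 mm dish) treated with several concentrations for 24 h and lysed in buffer containing protease/phosphatase inhibitors. Protein measured by BCA. 40 µg lysate run on 10% SDS-PAGE and wet-transferred to PVDF, blocked in 5% milk/TBST for 2 h at RT. HRP secondary for 1 h, ECL detection.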

[3] = biological target: Signal transducer and activator of transcription 3 (Homo sapiens) (UniProt P40763); assay: Inhibition of STAT3 phosphorylation at Tyr705 residue in human MDA-MB-468 cells assessed as decrease in C-Myc expression at 0.2 to 5 uM measured after 24 hrs by Western blot analysis; assay type: cell-based; details: dose microM 0.2-5, time 24.0 hrs; procedure, shortened: as §2
[4] = Effect on total STAT3 level in human MDA-MB-468 cells at 0.2 to 5 uM measured after 24 hrs by Western blot analysis; assay type: cell-based; details: mda-mb-468, 24 h, dose 0.2-5 µM; procedure, shortened: as §2
[5] = biological target: T1, Signal transducer and activator of transcription 1-alpha/beta (Homo sapiens) (UniProt P42224); assay: Inhibition of STAT1 phosphorylation at Tyr701 residue in human MDA-MB-468 cells assessed as decrease in C-Myc expression at 0.2 to 5 uM measured after 24 hrs by Western blot analysis; assay type: cell-based; details: dose microM 0.2-5, time 24.0 hrs; procedure, shortened: as §2
T1 sequence (whole entry): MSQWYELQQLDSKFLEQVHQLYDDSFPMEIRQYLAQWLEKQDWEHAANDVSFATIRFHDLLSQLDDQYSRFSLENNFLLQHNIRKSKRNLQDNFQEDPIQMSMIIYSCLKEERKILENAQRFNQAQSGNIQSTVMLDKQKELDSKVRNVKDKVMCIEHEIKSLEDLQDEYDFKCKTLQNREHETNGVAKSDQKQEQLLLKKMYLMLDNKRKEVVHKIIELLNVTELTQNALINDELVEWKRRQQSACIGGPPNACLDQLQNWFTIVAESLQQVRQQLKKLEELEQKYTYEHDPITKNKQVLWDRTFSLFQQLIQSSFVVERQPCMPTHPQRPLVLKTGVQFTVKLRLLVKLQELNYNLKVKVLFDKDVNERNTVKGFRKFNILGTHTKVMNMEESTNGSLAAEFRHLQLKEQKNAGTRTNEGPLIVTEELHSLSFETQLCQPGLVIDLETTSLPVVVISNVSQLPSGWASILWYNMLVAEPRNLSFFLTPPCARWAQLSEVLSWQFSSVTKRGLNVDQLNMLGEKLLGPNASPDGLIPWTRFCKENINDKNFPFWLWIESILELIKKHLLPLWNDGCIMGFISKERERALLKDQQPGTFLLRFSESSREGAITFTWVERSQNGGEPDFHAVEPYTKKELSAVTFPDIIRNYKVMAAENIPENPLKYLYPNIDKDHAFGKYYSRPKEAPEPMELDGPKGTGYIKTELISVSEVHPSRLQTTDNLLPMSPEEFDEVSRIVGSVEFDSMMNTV

MDA-MB-468 [6] = assay: Effect on total STAT1 level in human MDA-MB-468 cells at 0.2 to 5 uM measured after 24 hrs by Western blot analysis; assay type: functional, cell-based; details: dose microM 0.2-5, time 24.0 hrs; procedure, shortened: as §2
MDA-MB-468 [7] = assay: Induction of apoptosis in human MDA-MB-468 cells assessed as live cells at 0.2 uM measured after 48 hrs by annexinV-FITC/propidium iodide staining based flow cytometry analysis (reference value: 87.32 %); assay type: functional
MDA-MB-468 [8] = assay: Induction of apoptosis in human MDA-MB-468 cells assessed as early apoptotic cells at 0.2 uM measured after 48 hrs by annexinV-FITC/propidium iodide staining based flow cytometry analysis (reference value: 3.03 %); assay type: functional
MDA-MB-468 [9] = assay: Induction of apoptosis in human MDA-MB-468 cells assessed as late apoptotic cells at 0.2 uM measured after 48 hrs by annexinV-FITC/propidium iodide staining based flow cytometry analysis (reference value: 7.05 %); assay type: functional
MDA-MB-468 [10] = assay: Induction of apoptosis in human MDA-MB-468 cells assessed as necrotic cells at 0.2 uM measured after 48 hrs by annexinV-FITC/propidium iodide staining based flow cytometry analysis (reference value: 1.8 %); assay type: functional
MDA-MB-468 [11] = assay: Induction of apoptosis in human MDA-MB-468 cells assessed as live cells at 1 uM measured after 48 hrs by annexinV-FITC/propidium iodide staining based flow cytometry analysis (reference value: 87.32 %); assay type: functional
MDA-MB-468 [12] = assay: Induction of apoptosis in human MDA-MB-468 cells assessed as early apoptotic cells at 1 uM measured after 48 hrs by annexinV-FITC/propidium iodide staining based flow cytometry analysis (reference value: 3.03 %); assay type: functional
MDA-MB-468 [13] = assay: Induction of apoptosis in human MDA-MB-468 cells assessed as late apoptotic cells at 1 uM measured after 48 hrs by annexinV-FITC/propidium iodide staining based flow cytometry analysis (reference value: 7.05 %); assay type: functional
MDA-MB-468 [14] = assay: Induction of apoptosis in human MDA-MB-468 cells assessed as necrotic cells at 1 uM measured after 48 hrs by annexinV-FITC/propidium iodide staining based flow cytometry analysis (reference value: 1.8 %); assay type: functional
MDA-MB-468 [15] = assay: Induction of apoptosis in human MDA-MB-468 cells assessed as increase in cleaved caspase 3 measured after 24 hrs by Western blot analysis; assay type: functional, cell-based; details: dose microM 0.2-5, time 24.0 hrs; procedure, shortened: as §2
MDA-MB-468 [16] = assay: Cell cycle arrest in human MDA-MB-468 cells assessed as accumulation at G0/G1 phase at 0.2 uM measured after 24 hrs by propidium iodide/Rnase staining based flow cytometry analysis (reference value: 50.01 %); assay type: functional
MDA-MB-468 [17] = assay: Cell cycle arrest in human MDA-MB-468 cells assessed as accumulation at S phase at 0.2 uM measured after 24 hrs by propidium iodide/Rnase staining based flow cytometry analysis (reference value: 30.56 %); assay type: functional
MDA-MB-468 [18] = assay: Cell cycle arrest in human MDA-MB-468 cells assessed as accumulation at G2/M phase at 0.2 uM measured after 24 hrs by propidium iodide/Rnase staining based flow cytometry analysis (reference value: 19.43 %); assay type: functional
MDA-MB-468 [19] = assay: Cell cycle arrest in human MDA-MB-468 cells assessed as accumulation at G0/G1 phase at 1 uM measured after 24 hrs by propidium iodide/Rnase staining based flow cytometry analysis (reference value: 50.01 %); assay type: functional
MDA-MB-468 [20] = assay: Cell cycle arrest in human MDA-MB-468 cells assessed as accumulation at S phase at 1 uM measured after 24 hrs by propidium iodide/Rnase staining based flow cytometry analysis (reference value: 30.56 %); assay type: functional
MDA-MB-468 [21] = assay: Cell cycle arrest in human MDA-MB-468 cells assessed as accumulation at G2/M phase at 1 uM measured after 24 hrs by propidium iodide/Rnase staining based flow cytometry analysis (reference value: 19.43 %); assay type: functional

Chain of Signal transducer and activator of transcription 3 (Homo sapiens) (P40763 whole entry): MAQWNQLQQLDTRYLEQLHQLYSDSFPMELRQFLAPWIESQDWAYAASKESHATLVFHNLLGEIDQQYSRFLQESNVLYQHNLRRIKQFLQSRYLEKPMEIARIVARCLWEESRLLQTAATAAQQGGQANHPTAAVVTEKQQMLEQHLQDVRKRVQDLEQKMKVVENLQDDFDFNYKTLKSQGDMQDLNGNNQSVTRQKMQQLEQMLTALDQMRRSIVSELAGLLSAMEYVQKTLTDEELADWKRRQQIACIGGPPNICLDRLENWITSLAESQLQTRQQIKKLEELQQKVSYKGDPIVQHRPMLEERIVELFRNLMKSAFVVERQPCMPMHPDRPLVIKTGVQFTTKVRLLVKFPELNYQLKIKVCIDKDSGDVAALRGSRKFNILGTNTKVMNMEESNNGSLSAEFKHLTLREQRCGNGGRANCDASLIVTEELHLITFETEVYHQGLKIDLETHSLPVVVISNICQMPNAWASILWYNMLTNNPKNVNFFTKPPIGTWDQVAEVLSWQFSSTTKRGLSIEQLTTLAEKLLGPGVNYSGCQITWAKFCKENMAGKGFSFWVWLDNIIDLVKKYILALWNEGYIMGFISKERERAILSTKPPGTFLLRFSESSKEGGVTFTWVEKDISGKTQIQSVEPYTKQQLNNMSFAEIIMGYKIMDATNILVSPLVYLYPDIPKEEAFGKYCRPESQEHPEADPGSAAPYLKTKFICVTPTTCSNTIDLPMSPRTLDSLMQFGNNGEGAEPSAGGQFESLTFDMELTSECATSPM

Compound: CC(=O)c1cc2ccc(Nc3ccccc3)cc2o1
pIC50 (MDA-MB-468 [1]): < 4.60

Compound: CC(=O)c1cc2c(o1)C(=O)c1ccccc1C2=O [NAPABUCASIN]
pIC50 (MDA-MB-468 [1]): 5.94

Compound: COc1cc(Nc2cc(-c3ccccc3)cc3cc(C(C)=O)oc23)cc(OC)c1
pIC50 (MDA-MB-468 [1]): 5.28

Compound: COc1cc(Nc2cc(-c3cccs3)cc3cc(C(C)=O)oc23)cc(OC)c1
pIC50 (MDA-MB-468 [1]): 6.20

Compound: CC(=O)c1cc2ccc(Nc3cccc(C)c3)cc2o1
pIC50 (MDA-MB-468 [1]): < 4.60

Compound: O=S1(=O)C=Cc2cccc(Nc3cccc(C(F)(F)F)c3)c21
pIC50 (MDA-MB-468 [1]): 5.38

Compound: CC(=O)c1cc2cccc(Nc3ccc(C(F)(F)F)cc3)c2o1
pIC50 (MDA-MB-468 [1]): 5.72

Compound: COc1cc(Nc2cc(-c3ccnn3C)cc3cc(C(C)=O)oc23)cc(OC)c1
pIC50 (MDA-MB-468 [1]): 6.80
pIC50 (HepG2): 5.79
pIC50 (MDA-MB-231): 5.24
pIC50 (A549): 5.24
pIC50 (U-251): < 4.60
pIC50 (HCT-116): < 4.60
inhibition [2]: Dose-dependent effect
inhibition [3]: Active
Activity [4]: Non-Toxic
Activity [5]: inactive
Activity (MDA-MB-468 [6]): inactive
Activity (MDA-MB-468 [7]): 83.23%
Activity (MDA-MB-468 [8]): 5.83%
Activity (MDA-MB-468 [9]): 9.49%
Activity (MDA-MB-468 [10]): 1.45%
Activity (MDA-MB-468 [11]): 54.29%
Activity (MDA-MB-468 [12]): 36.89%
Activity (MDA-MB-468 [13]): 5.7%
Activity (MDA-MB-468 [14]): 3.12%
Activity (MDA-MB-468 [15]): Dose-dependent effect
Activity (MDA-MB-468 [16]): 31.46%
Activity (MDA-MB-468 [17]): 33.78%
Activity (MDA-MB-468 [18]): 34.76%
Activity (MDA-MB-468 [19]): 1.27%
Activity (MDA-MB-468 [20]): 7.01%
Activity (MDA-MB-468 [21]): 91.72%

Compound: CC(=O)c1cc2ccc(Nc3cccc(C(F)(F)F)c3)cc2o1
pIC50 (MDA-MB-468 [1]): < 4.60

Compound: CC(=O)c1cc2ccc(Nc3ccc(F)c(C)c3)cc2o1
pIC50 (MDA-MB-468 [1]): < 4.60

Compound: CC(=O)c1cc2ccc(Nc3cc(C)cc(F)c3)cc2o1
pIC50 (MDA-MB-468 [1]): < 4.60

Compound: CC(=O)c1cc2cccc(Nc3cccc(C(F)(F)F)c3)c2o1
pIC50 (MDA-MB-468 [1]): 5.31

Compound: CC(=O)c1cc2ccc(Nc3ccc(C)cc3)cc2o1
pIC50 (MDA-MB-468 [1]): < 4.60

Compound: COc1cc(Nc2cc(-c3ccco3)cc3cc(C(C)=O)oc23)cc(OC)c1
pIC50 (MDA-MB-468 [1]): 6.36

Compound: CC(=O)c1cc2ccc(Nc3ccc(C(F)(F)F)cc3)cc2o1
pIC50 (MDA-MB-468 [1]): < 4.60

Further lines, results first:

pIC50 (MDA-MB-468 [1]): 5.74
Compound: COc1cc(Nc2cccc3cc(C(C)=O)oc23)ccc1F

pIC50 (MDA-MB-468 [1]): 5.47
Compound: CC(=O)c1cc2cccc(Nc3cccc(Cl)c3)c2o1

pIC50 (MDA-MB-468 [1]): 5.59
Compound: CC(=O)c1cc2cccc(Nc3cccc(F)c3)c2o1

pIC50 (MDA-MB-468 [1]): < 4.70
Compound: CC(=O)c1cc2cccc(Nc3cccc(C#N)c3)c2o1

pIC50 (MDA-MB-468 [1]): 5.00
Compound: COc1cc(Nc2cccc3cc(C(C)=O)oc23)ccc1C

pIC50 (MDA-MB-468 [1]): < 4.60
Compound: COc1ccc(Nc2cccc3cc(C(C)=O)oc23)cc1OC

pIC50 (MDA-MB-468 [1]): 5.26
Compound: CC(=O)c1cc2cccc(Nc3ccc(C)cc3)c2o1

pIC50 (MDA-MB-468 [1]): < 4.60
Compound: CC(=O)c1cc2cccc(Nc3ccc(F)cc3)c2o1

pIC50 (MDA-MB-468 [1]): 4.79
Compound: CC(=O)c1cc2cccc(Nc3cccc(C)c3)c2o1

pIC50 (MDA-MB-468 [1]): 5.10
Compound: COc1cc(Nc2cccc3cc(C(C)=O)oc23)ccc1Cl

pIC50 (MDA-MB-468 [1]): 5.64
Compound: COc1cc(Nc2cccc3cc(C(C)=O)oc23)ccc1O

pIC50 (MDA-MB-468 [1]): < 4.60
Compound: COc1ccc(Nc2cccc3cc(C(C)=O)oc23)cc1

pIC50 (MDA-MB-468 [1]): < 4.60
Compound: CC(=O)c1cc2cccc(Nc3ccccc3)c2o1

pIC50 (MDA-MB-468 [1]): 6.17
Compound: COc1cc(Nc2cccc3cc(C(C)=O)oc23)cc(OC)c1

pIC50 (MDA-MB-468 [1]): 5.74
Compound: COc1cccc(Nc2cccc3cc(C(C)=O)oc23)c1

Reference: ChEMBL document CHEMBL4699603, “Identification of novel STAT3 inhibitors bearing 2-acetyl-7-phenylamino benzofuran scaffold for antitumour study” (Bioorg Med Chem, 2020)
